Calls of active or inactive are those of the source.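 The calls were made as follows: active = EC50 for reversing nicotinamide-shortened yeast lifespan at or below a set limit; inactive = EC50 above that limit.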
tested on: S. cerevisiae DeaD BB579, nicotinamide rescue growth, OD615 48 h; assay: rescue of nicotinamide-suppressed growth of yeast BB579, dose response, yeast lifespan extension project, S. cerevisiae (AID 809)
Procedure, shortened: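 System: S. cerevisiae DeaD strain BB579 / Medium: Glucose-containing restrictive synthetic medium (CSMM-D), shifted from galactose / Schedule: 4 h pre-incubation, 48 h exposure at 30 °C / Technique: optical density at 615 nm (absorbance) / Read-out: culture growth as lifespan proxy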

SMILES	EC50
COc1cc(OC)cc(-c2nc3ccccc3c(=O)n2OC(=O)c2ccccc2C)c1	> 10 µM (inactive)
C=CCN(CC=C)S(=O)(=O)c1ccc2nc(NC(=O)C(C)C)sc2c1	> 10 µM (inactive)
O=Cc1cc2ccccc2nc1SCc1ccc(Cl)cc1	8.27 µM
CC(C)n1c(=O)c2c(O)cc(=O)oc2c2ccccc21	0.63 µM
CCCCC(CC)Cn1c2nc3ccccc3nc2c2c(=N)oc(C)nc21 (stereo unspecified)	> 10 µM (inactive)
CC(=O)Oc1ccccc1N1C(=O)c2ccc(C(=O)O)cc2C1=O	> 10 µM (inactive)
O=C1CC(c2ccccc2)CC(O)=C1C=NCCN1CCN(C(=O)Cc2ccccc2)CC1 (stereo unspecified)	6.72 µM
CN(Cc1c(O)ccc2c1oc(=O)c1ccccc12)C1CCCCC1	> 10 µM (inactive)
O=C(Nc1nc2ccccc2n1CCN1CCOCC1)c1cn(-c2ccccc2)nc1-c1ccccc1	> 10 µM (inactive)
O=C1c2ccccc2NC(c2cnc3ccccc3n2)N1O (stereo unspecified)	1.42 µM
COc1ccc(CC(=O)Nc2ccc3c(c2)CCC3)cc1S(=O)(=O)N1CCOCC1	> 10 µM (inactive)

— PubChem BioAssay AID809 (SRMLSC, 2007)
